The IC50 is the concentration that inhibits the measured activity by half. Broadly, the inhibition is the relative decrease from the control value, in per cent. What is called EC50 is the midpoint of the concentration-response curve.

In assay [1] the target is Glycogen synthase kinase-3 beta (Homo sapiens, UniProt P49841). In words: Inhibition of human GSK3-beta by fluorescence anisotropy binding assay. The essentials:
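Competitive fluorescence anisotropy binding against a fluorescently labelled inhibitor. Compound typically 24 pM–25 µM final, DMSO <3%. Equilibrated 60–180 min at ambient temperature; anisotropy read at ex 485/em 535 nm. Assay error ±0.2 log units.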
(Fluorescence polarisation rises when a labelled molecule tumbles more slowly, as on binding a larger partner.)

The target in assay [2] is Dual specificity mitogen-activated protein kinase kinase 1 (Homo sapiens) (UniProt Q02750). Description: Inhibition of MEK1 at 10 uM.
The target of assay [3] is Cyclin-dependent kinase 2 (Homo sapiens) (UniProt P24941). In words: Inhibition of CDK2 at 10 uM.
Assay [4] concerns the target RAC-alpha serine/threonine-protein kinase (Homo sapiens) (UniProt P31749). In words: Inhibition of PKBa at 10 uM.
Assay [5] has as its target T1, Serine/threonine-protein kinase Chk1 (Homo sapiens) (UniProt O14757).
T1 sequence (whole entry): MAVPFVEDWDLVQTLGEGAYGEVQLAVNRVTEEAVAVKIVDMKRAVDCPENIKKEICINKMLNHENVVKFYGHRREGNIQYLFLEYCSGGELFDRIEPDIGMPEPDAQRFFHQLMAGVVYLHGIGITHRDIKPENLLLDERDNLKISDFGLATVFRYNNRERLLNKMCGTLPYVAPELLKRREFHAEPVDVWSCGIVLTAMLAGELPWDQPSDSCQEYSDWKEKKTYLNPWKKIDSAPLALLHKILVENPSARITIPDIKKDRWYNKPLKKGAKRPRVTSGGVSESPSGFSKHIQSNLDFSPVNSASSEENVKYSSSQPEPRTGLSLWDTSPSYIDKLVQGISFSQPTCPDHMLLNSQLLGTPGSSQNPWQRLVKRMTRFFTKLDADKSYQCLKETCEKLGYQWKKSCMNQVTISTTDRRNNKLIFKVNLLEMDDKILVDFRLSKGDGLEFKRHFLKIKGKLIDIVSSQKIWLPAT
In words: Inhibition of CHK1 at 10 uM.

The target in assay [6] is Glycogen synthase kinase-3 beta (Rattus norvegicus, UniProt P18266). In words: Inhibition of rat GSK3-beta in L6 cells assessed as accumulation of glycogen. Format: cell-based.
For assay [7], the target named is Vascular endothelial growth factor receptor 2 (Homo sapiens, UniProt P35968). Description: Inhibition of VEGFR2.
A short description of assay [8]: Inhibition of PKA at 10 uM.
Assay [9] concerns the target T2, Serine/threonine-protein kinase Sgk1 (Homo sapiens) (UniProt O00141).
T2 sequence (whole entry): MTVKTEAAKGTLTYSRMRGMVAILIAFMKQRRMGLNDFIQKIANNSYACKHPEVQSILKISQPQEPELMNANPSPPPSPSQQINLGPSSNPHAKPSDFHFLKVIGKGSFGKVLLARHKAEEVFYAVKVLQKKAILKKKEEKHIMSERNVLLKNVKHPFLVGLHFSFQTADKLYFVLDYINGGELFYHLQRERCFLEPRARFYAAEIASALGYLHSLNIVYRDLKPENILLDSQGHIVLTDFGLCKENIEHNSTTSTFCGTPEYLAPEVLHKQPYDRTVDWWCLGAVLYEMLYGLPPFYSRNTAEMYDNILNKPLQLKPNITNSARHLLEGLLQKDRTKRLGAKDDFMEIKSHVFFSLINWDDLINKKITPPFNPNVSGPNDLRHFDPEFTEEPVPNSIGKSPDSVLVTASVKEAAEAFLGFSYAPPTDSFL
In words: Inhibition of SGK at 10 uM.

Assay [10] in a line: Inhibition of GSK3 at 10 uM.
Assay [11] can be described thus: Inhibition of MAPK at 10 uM.
Assay [12] is described as follows: Inhibition of AMPK at 10 uM.
The target of assay [13] is Mitogen-activated protein kinase 8 (Homo sapiens) (UniProt P45983). In words: Inhibition of JNK1 at 10 uM.
Mitogen-activated protein kinase 8 (Homo sapiens), sequence (P45983 whole entry): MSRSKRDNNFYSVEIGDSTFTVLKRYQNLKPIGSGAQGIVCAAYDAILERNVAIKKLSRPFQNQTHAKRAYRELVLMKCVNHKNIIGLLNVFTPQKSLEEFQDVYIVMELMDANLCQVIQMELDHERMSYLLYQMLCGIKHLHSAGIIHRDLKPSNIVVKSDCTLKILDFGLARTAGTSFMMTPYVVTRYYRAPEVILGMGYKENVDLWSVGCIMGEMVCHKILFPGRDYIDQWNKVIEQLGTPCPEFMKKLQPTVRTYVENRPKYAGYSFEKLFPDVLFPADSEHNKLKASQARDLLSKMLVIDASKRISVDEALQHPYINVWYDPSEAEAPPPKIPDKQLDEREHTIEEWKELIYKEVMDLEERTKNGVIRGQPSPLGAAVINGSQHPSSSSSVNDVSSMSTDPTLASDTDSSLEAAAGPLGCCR

Glycogen synthase kinase-3 beta (Homo sapiens, UniProt P49841), sequence (P49841 whole entry): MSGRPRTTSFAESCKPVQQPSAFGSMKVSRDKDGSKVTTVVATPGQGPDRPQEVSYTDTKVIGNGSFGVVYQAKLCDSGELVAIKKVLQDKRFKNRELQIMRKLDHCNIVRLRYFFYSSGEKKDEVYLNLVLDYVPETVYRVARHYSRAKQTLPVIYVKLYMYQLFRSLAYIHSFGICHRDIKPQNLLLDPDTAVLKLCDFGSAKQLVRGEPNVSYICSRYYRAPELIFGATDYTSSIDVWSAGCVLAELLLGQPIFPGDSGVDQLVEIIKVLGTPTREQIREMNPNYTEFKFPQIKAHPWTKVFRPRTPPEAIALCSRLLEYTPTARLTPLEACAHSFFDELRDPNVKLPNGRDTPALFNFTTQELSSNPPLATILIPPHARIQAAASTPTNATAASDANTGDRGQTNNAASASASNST
Vascular endothelial growth factor receptor 2, sequence (P35968 whole entry): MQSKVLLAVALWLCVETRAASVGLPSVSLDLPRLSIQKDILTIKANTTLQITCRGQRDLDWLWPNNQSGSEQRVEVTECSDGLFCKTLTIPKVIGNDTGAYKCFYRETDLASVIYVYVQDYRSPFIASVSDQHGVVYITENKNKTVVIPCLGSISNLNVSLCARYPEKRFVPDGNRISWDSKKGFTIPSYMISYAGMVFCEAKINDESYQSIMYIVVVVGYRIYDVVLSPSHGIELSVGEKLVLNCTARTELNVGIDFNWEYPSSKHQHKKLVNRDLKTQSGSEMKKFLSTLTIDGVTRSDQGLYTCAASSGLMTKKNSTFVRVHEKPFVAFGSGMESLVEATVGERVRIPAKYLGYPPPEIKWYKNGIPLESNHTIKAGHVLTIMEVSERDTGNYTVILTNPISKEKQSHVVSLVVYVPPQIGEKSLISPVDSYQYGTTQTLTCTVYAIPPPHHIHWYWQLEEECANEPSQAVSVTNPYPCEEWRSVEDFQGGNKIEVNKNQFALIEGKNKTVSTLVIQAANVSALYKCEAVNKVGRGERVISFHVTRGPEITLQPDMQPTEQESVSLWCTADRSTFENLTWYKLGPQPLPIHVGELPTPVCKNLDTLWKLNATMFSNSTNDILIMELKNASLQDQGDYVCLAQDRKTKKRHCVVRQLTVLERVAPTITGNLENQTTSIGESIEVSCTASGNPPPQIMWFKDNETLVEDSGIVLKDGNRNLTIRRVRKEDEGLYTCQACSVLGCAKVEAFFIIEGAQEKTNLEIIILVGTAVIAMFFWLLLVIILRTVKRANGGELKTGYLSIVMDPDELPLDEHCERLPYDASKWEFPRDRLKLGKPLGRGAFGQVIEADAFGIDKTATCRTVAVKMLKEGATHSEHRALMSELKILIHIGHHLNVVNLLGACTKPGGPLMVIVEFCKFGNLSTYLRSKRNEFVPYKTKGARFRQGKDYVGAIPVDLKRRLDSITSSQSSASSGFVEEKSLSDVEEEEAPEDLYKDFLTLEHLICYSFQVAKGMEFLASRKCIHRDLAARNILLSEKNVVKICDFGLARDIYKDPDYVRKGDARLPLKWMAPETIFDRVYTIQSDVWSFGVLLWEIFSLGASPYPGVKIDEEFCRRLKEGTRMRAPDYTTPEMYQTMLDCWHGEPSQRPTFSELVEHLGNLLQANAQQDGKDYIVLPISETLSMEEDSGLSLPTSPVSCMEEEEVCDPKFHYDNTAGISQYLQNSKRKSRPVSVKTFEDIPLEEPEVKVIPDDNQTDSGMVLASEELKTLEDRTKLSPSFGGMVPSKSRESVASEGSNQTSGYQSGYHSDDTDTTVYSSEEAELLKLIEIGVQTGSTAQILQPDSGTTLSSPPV
Glycogen synthase kinase-3 beta (Rattus norvegicus, UniProt P18266), sequence (P18266 whole entry): as the sequence (P49841 whole entry) above, with V240M, T390P, T392A, A400T, T402A counted along it
RAC-alpha serine/threonine-protein kinase (Homo sapiens), sequence (P31749 whole entry): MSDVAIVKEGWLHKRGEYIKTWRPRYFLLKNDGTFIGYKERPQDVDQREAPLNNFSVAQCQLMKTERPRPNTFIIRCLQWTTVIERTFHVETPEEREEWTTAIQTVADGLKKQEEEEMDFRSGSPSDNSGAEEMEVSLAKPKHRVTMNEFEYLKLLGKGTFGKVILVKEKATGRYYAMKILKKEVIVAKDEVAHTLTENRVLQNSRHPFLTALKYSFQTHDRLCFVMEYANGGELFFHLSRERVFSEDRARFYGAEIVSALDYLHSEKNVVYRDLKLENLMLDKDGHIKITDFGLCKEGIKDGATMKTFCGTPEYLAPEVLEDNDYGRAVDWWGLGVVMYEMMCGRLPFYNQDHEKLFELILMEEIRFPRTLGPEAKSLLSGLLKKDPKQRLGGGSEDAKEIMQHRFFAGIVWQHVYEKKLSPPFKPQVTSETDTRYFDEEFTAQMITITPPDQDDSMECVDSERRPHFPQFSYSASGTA
Dual specificity mitogen-activated protein kinase kinase 1 (Homo sapiens), sequence (Q02750 whole entry): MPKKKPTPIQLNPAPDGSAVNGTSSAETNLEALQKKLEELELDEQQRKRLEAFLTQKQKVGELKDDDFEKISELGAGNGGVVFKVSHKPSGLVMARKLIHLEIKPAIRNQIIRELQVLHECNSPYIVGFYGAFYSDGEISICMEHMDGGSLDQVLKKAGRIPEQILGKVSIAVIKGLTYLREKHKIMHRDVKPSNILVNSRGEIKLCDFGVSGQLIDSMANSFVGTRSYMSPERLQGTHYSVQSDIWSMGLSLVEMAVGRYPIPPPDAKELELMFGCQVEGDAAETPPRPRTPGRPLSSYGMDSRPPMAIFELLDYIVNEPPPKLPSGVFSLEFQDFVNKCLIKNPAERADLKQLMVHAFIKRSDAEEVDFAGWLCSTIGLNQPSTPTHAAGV

`CC(=O)Nc1ccc(-c2c(-c3cccnc3)oc3ncnc(N)c23)cc1` gave a half-inhibitory concentration (IC50) in [1] of 1630 nM.
On the same count and under the same terms, next, `COc1ccc(-c2oc3ncnc(N)c3c2-c2ccc(OC)cc2)cc1`: greater than 15000 nM.
Same read-out and setting: next, `Nc1ncnc2oc(-c3cccnc3)c(-c3ccc(NS(=O)(=O)c4cccs4)cc3)c12`: 23 nM.
In the case of `CS(=O)(=O)Nc1ccc(-c2c(-c3cccnc3)oc3ncnc(N)c23)cc1`, in assay [1], the IC50 was found to be 475 nM.
Regarding `Nc1ncnc2oc(-c3cccnc3)c(-c3ccc(NC(=O)c4cccc(F)c4)cc3)c12`, the IC50 in [1] came to 1590 nM.
Consider `Nc1ncnc2oc(-c3cccnc3)c(-c3ccc(NS(=O)(=O)c4ccccc4)cc3)c12`, for which the inhibition in assay [2] was -0%; in [3], 27%; in assay [4], 29%; in [5], 3%; in assay [8], -0%; in assay [9], 3%. Besides, the inhibition in assay [10] was found to be 100%; in [11] it was 5%; in assay [12], 44%; in assay [13] it was 7%. The EC50 in [6] was found to be 3200 nM. Moreover, the concentration for half-maximal inhibition (IC50) in [7] is 1120 nM; in assay [1] it was 30 nM.
Consider `COc1ccc(-c2oc3ncnc(N)c3c2-c2ccc(NS(=O)(=O)c3ccccc3)cc2)cc1`, for which the IC50 in assay [1] is greater than 15000 nM.

Source of the values: ChEMBL document CHEMBL1142374, “Rational design of 4-amino-5,6-diaryl-furo[2,3-d]pyrimidines as potent glycogen synthase kinase-3 inhibitors” (Bioorg Med Chem Lett, 2008).
